Source: paper PMC7610821 (Chemical communications (Cambridge, England), 2020)
Blank lines part the entries; values can stand above or below the compound they belong to.

Assays:
[1] = molecular target: LSD1-CoREST-HDAC1 complex (Homo sapiens, UniProt Q13547); experiment: AMC-fluorescence histone deacetylase inhibition assay with purified complex; type: biochemical; conditions: compared with CI-994, Fig 3A
[2] = tested on: Histone 3 Lysine 56 acetylation (H3K56Ac); experiment: H3K56 acetylation by quantitative western blotting in ES cells; type: cell-based; conditions: E14 mouse ES cells, 24h; CI-994 = 40μM, Panobinostat = 30 nM
HCT116 cells = experiment: Cell viability of HCT116 cells by flow cytometry; type: cell-based, human; conditions: HCT116, 40μM, 48 hours
Procedure, shortened: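 Human colon cancer HCT116 cells were exposed to the test compound at 10 and 40 μM. A reference class I HDAC inhibitor was run alongside. Viability was scored by flow cytometry after 48 h of treatment.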

Chain of LSD1-CoREST-HDAC1 complex (Q13547 whole entry, other chains not shown): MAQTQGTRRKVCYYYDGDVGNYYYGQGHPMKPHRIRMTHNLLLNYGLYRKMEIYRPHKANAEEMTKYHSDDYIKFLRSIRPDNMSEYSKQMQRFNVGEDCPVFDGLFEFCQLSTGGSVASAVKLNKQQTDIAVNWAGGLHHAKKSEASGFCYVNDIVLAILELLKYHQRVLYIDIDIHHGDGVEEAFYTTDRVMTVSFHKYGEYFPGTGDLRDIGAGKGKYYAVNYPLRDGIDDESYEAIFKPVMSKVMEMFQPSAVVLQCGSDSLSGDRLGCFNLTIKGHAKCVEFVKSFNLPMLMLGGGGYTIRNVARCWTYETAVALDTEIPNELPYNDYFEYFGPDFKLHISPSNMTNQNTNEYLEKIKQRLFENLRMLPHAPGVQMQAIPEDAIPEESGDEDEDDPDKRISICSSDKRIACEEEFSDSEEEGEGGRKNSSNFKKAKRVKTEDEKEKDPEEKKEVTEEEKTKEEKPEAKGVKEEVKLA
Chain of LSD1-CoREST-HDAC1 complex (Q9UKL0 86-485 partner limits assumed, other chains not shown): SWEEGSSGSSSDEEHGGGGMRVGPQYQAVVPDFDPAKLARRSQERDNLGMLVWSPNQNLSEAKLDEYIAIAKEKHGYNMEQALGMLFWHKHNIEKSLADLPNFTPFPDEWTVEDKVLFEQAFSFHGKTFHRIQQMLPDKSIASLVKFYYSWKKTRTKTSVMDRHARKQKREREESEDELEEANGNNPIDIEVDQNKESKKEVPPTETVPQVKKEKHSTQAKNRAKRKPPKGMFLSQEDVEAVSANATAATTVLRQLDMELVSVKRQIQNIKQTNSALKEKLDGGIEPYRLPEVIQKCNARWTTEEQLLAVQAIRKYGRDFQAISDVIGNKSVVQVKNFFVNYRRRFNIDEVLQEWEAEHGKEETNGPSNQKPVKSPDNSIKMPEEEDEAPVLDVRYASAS

HDAC inhibition of the LSD1-CoREST-HDAC1 complex (in words) [1]: no HDAC inhibition
SMILES: CC(=O)Nc1ccc(C(=O)Nc2ccccc2NC(=O)OC(C)(C)C)cc1 [Compound 5]

SMILES: Cc1[nH]c2ccccc2c1CCNCc1ccc(/C=C/C(=O)NO)cc1 [Panobinostat]
H3K56 acetylation increase, fold compared to non-treated cells [2]: 15-20 fold

SMILES: CC(=O)Nc1ccc(C(=O)Nc2ccccc2N)cc1 [CI-994]
Cell death (HCT116 cells): 73%
